Test results taken from ChEMBL document CHEMBL1649291, “ADS-J1 inhibits human immunodeficiency virus type 1 entry by interacting with the gp41 pocket region and blocking fusion-active gp41 core formation” (Antimicrob Agents Chemother, 2009).
Values belong to the compound of their own block, whether it stands above or below them. Activity calls are given as the source filed them. No cut-off for these calls is given here. Peptide text beside a SMILES is read from it.

Legend:
[1] = tested on: MT2; test: Inhibition of to HIV1 3B gp120 binding to CD4-positive human MT2 cells at 10 ug/ml by ELISA; assay type: cell-based; conditions: Human immunodeficiency virus 1
[2] = tested on: Human immunodeficiency virus 1; conditions: 3B, 1 uM
[3] = tested on: Human immunodeficiency virus 1; test: Binding affinity to IQNI7 pocket of HIV1 3B gp41 at 1 uM after 30 mins by SPR assay
[4] = tested on: Human immunodeficiency virus 1; conditions: 3B, 1 uM; remark: listed apart in the source
[5] = target: C-X-C chemokine receptor type 4 (Homo sapiens) (UniProt P61073); test: Inhibition of MAb12G5 binding to CXCR4 in human CEM cells at 25 uM by ELISA; assay type: cell-based; conditions: CCRF-CEM
Sequence of C-X-C chemokine receptor type 4 (Homo sapiens) (P61073 whole entry): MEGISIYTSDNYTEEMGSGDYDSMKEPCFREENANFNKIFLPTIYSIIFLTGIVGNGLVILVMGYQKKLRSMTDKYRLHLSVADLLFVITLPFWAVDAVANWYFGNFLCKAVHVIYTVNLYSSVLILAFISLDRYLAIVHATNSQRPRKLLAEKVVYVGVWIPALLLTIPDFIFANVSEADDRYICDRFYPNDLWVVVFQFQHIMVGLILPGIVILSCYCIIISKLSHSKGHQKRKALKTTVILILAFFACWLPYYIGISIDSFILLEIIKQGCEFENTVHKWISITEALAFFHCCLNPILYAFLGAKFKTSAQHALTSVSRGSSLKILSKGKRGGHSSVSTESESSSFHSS

[6] = tested on: Human immunodeficiency virus 1; test: Antiviral activity against HIV1 3B infected in human MT2 cells assessed as inhibition of viral p24 antigen production at 5 uM after 8 hrs by ELISA
[7] = tested on: Human immunodeficiency virus 1; test: Inhibition of preformed HIV1 3B gp41 fusion-active core formation at 40 to 100 uM after 30 mins by N-PAGE
How it was run: (§1)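 Native PAGE: N36 incubated with compound or PBS (or, for the preformed case, N36 with C34) at 37°C 30 min before adding the third component; final peptides 40 µM, compounds 100 µM; further 30 min 37°C. Mixed 1:1 with native sample buffer, run on 18% Tris-glycine gels at 125 V, room temperature, 2 h; Coomassie staining.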

[8] = tested on: MT2; test: Inhibition of HIV1 3B gp41-mediated cell-cell fusion between viral envelope expressing virus-infected human H9 cells to human MT2 cells at 10 uM treated before addition of human MT2 cells measured after drug washout by fluorescence assay; assay type: cell-based; conditions: Human immunodeficiency virus 1
How it was run: (§2)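 Dye-transfer fusion: calcein-AM-labeled H9/HIV-1 IIIB cells cocultured with MT-2 cells (1:5) at 37°C for 2 h; compound at 10 µM either present throughout, or preincubated with H9/HIV-1 IIIB or with MT-2 cells 37°C 30 min then removed by two washes before adding partner cells. Fused and unfused labeled cells counted by fluorescence microscopy; triplicates, mean ± SD.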

[9] = tested on: MT2; test: Inhibition of HIV1 3B gp41-mediated cell-cell fusion between viral envelope expressing human virus-infected H9 cells to human MT2 cells at 10 uM by fluorescence assay; assay type: cell-based; conditions: Human immunodeficiency virus 1; how it was run: as §2
[10] = tested on: Human immunodeficiency virus 1; test: Antiviral activity against HIV1 3B infected in human MT2 cells assessed as inhibition of viral p24 antigen production at 5 uM after 1 hr by ELISA
[11] = tested on: Human immunodeficiency virus 1; test: Binding affinity to HIV1 3B gp41 assessed as effect on N36K574D-C34D632K complex formation at 40 to 100 uM after 30 mins by N-PAGE
[12] = Inhibition of PIE7 binding to HIV1 3B gp41 after 30 mins by ELISA; parameters: species or system Human immunodeficiency virus 1
[13] = tested on: MT2; test: Inhibition of HIV1 3B gp41-mediated cell-cell fusion between viral envelope expressing virus-infected human H9 cells to human MT2 cells at 10 uM treated 30 mins before viral infection by fluorescence assay; assay type: cell-based; conditions: Human immunodeficiency virus 1
[14] = tested on: Human immunodeficiency virus 1; test: Binding affinity to HIV1 3B gp41 assessed as alteration of structural configuration of N36-C34 complex at 10 to 40 uM after 30 mins by spectroscopy
How it was run: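 CD spectroscopy in PBS pH 7.2: N36 preincubated with compound or PBS 37°C 30 min, then C34 added and incubated a further 30 min at 37°C; final peptides 10 µM each, compound 40 µM. Spectra at room temperature, 0.1-cm path, blank-subtracted; α-helix content from mean residue ellipticity at 222 nm relative to −33,000 deg cm2 dmol−1.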

[15] = tested on: MT2; test: Inhibition of HIV1 3B gp41-mediated cell-cell fusion between viral envelope expressing virus-infected human H9 cells to human MT2 cells at 10 uM measured after drug washout by fluorescence assay; assay type: cell-based; conditions: Human immunodeficiency virus 1; how it was run: as §2
[16] = tested on: Human immunodeficiency virus 1; test: Induction of alteration of preformed structural configuration of N36-C34 complex in HIV1 3B gp41 at 10 to 40 uM after 30 mins by spectroscopy
How it was run: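 Preformed-complex CD control: N36 and C34 incubated together 37°C 30 min, then compound or PBS added for a further 30 min at 37°C; final peptides 10 µM each, compound 40 µM, in PBS pH 7.2. Spectra at room temperature, blank-subtracted; helicity from 222 nm ellipticity versus −33,000 deg cm2 dmol−1.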

[17] = (§3) Inhibition of HIV1 3B gp41 fusion-active core formation after 30 mins by sandwich ELISA; parameters: species or system Human immunodeficiency virus 1
How it was run: (§4)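 After 30 min at 37°C, mixtures added to wells coated with anti-6-HB rabbit IgG (10 µg/ml); detected with MAb NC-1, biotin anti-mouse IgG, SA-HRP, TMB at A450. Triplicates; percent inhibition calculated.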

[18] = tested on: Human immunodeficiency virus 1; test: as §3; how it was run: as §4
[19] = tested on: Human immunodeficiency virus 1; test: Inhibition of preformed HIV1 3B gp41 fusion-active core formation at 40 to 100 uM after 30 mins by sandwich ELISA
[20] = tested on: Human immunodeficiency virus 1; test: Inhibition of HIV1 3B gp41 fusion-active core formation after 30 mins by N-PAGE; how it was run: as §1
[21] = tested on: Human immunodeficiency virus 1; test: Binding affinity to IQ pocket of HIV1 3B gp41 at 1 uM after 30 mins by SPR assay

SMILES: CN1C(=O)[C@@H](c2cc(Cl)c(O)c(Cl)c2)NC(=O)[C@@H]2NC(=O)[C@@H](c3cc(Cl)c(O)c(Cl)c3)NC(=O)[C@H](NC(=O)C(=O)c3cc(Cl)c(O)c(Cl)c3)Cc3c[nH]c4c(cccc34)-c3cc2cc(c3O)Oc2ccc(cc2)C[C@H]1C(=O)N[C@@H](C(=O)O)c1ccc(O)cc1
inhibition [1]: Active

inhibition [2]: inactive
Activity [3]: inactive
inhibition [4]: Active
SMILES: c1cc(CN2CCCNCCNCCCNCC2)ccc1CN1CCCNCCNCCCNCC1

inhibition [5]: Active
SMILES: N=C(N)NCCC[C@H](NC(=O)[C@H](CS)NC(=O)[C@H](CCCCN)NC(=O)[C@H](CCCNC(=N)N)NC(=O)[C@H](Cc1ccc(O)cc1)NC(=O)[C@H](CS)NC(=O)[C@H](Cc1ccc(O)cc1)NC(=O)CNC(=O)[C@H](CCCCN)NC(=O)[C@H](Cc1ccc(O)cc1)NC(=O)[C@H](CS)NC(=O)[C@H](CCCCN)NC(=O)[C@H](CCCNC(=N)N)NC(=O)[C@H](Cc1ccc(O)cc1)NC(=O)[C@H](CS)NC(=O)[C@H](Cc1c[nH]c2ccccc12)NC(=O)[C@H](CCCNC(=N)N)NC(=O)[C@@H](N)CCCNC(=N)N)C(=O)O (H-RRWCYRKCYKGYCYRKCR-OH)

SMILES: Cc1cn([C@H]2C[C@H](N=[N+]=[N-])[C@@H](CO)O2)c(=O)[nH]c1=O
inhibition [6]: inactive

inhibition [7]: inactive
inhibition [5]: 18%
Activity [3]: Active
Activity [11]: inactive
IC50 [12]: 0.68 µM
Activity [14]: Active
Activity [16]: inactive
IC50 [17]: 3.36 µM
inhibition [18]: Dose-dependent effect
inhibition [19]: inactive
inhibition [20]: Dose-dependent effect
SMILES: COc1ccc(S(=O)(=O)O)cc1/N=N/c1c(S(=O)(=O)O)cc2cc(Nc3nc(Nc4ccccc4)nc(Nc4cc(C)c(/N=N/c5cc(S(=O)(=O)O)cc6cc(S(=O)(=O)O)cc(O)c56)cc4OC)n3)ccc2c1O
inhibition [8]: 80%
inhibition [9]: Active
inhibition [1]: inactive
inhibition [10]: Active
inhibition [13]: inactive
inhibition [15]: 50%

Activity [21]: inactive
SMILES: CC[C@H](C)[C@H](NC(=O)[C@H](CCC(=O)O)NC(=O)[C@H](CC(N)=O)NC(=O)[C@H](CCC(=O)O)NC(=O)[C@@H](NC(=O)[C@H](CCCCN)NC(=O)[C@H](CCCCN)NC(=O)[C@H](CCC(N)=O)NC(=O)[C@H](CCCCN)NC(=O)[C@H](CO)NC(=O)[C@H](CCC(=O)O)NC(=O)[C@@H](NC(=O)[C@H](CCC(=O)O)NC(=O)[C@H](CCC(=O)O)NC(=O)[C@@H](NC(=O)[C@H](CCCCN)NC(=O)[C@H](CC(=O)O)NC(=O)[C@H](CCC(=O)O)NC(=O)[C@@H](NC(=O)[C@H](CCC(N)=O)NC(=O)[C@H](CCCCN)NC(=O)[C@H](CCSC)NC(=O)[C@@H](N)CCCNC(=N)N)[C@@H](C)CC)[C@@H](C)CC)[C@@H](C)CC)[C@@H](C)CC)C(=O)N[C@@H](C)C(=O)N[C@@H](CCCNC(=N)N)C(=O)N[C@H](C(=O)N[C@@H](CCCCN)C(=O)N[C@@H](CCCCN)C(=O)O)[C@@H](C)CC
